# VIM-2 inh: VIM-2 metallo-beta-lactamase inhibitors, primary screen, biochemical, epi-absorbance readout, Pseudomonas aeruginosa enzyme. hit rate 0.89% among 290,000. purified VIM-2, nitrocefin hydrolysis, epi-absorbance fluorescence. inhibition, % at 5.6 µM. AID 1527, 2009;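 active = inhibition above the mean of all tested compounds plus 3 SD, cutoff set per screening run, cut at about 7.5% in these data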;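 also: red hydrolysis product quenches plate fluorescence so inhibitors raise well fluorescence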
# IMP-1 inh-1: IMP-1 metallo-beta-lactamase inhibitors, primary screen, biochemical, epi-absorbance readout, Pseudomonas aeruginosa enzyme; purified IMP-1, nitrocefin hydrolysis, epi-absorbance fluorescence; AID 1556, 2009; inhibition, % at 5.6 µM; hit rate 0.45% among 290,000; metallo-beta-lactamase IMP-1 (Pseudomonas aeruginosa);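 active = inhibition above the mean plus 3 SD of all compounds in the same screening run, cut at about 4.5% in these data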
#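 Assay system: purified IMP-1; Quantity: IMP-1 0.2 nM before substrate addition; Medium: HEPES buffer pH 7.1 with ZnSO4 and Brij 35; Incubation: 15 min enzyme–compound preincubation, then 25 min nitrocefin reaction, 25 °C; Signal: fluorescence quenching readout, ex 480/em 530 nm; Controls: DMSO with and without IMP-1; Repeats: singlicate testing.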
# PLCb3 inh: human PLC-beta3 inhibitors, primary screen, biochemical, fluorescence. inhibition, % at 12.2 µM. hit rate 0.18% among 370,000. Purified PLC-beta3, fluorogenic substrate. 1-phosphatidylinositol 4,5-bisphosphate phosphodiesterase beta-3 (Homo sapiens), Q01970; in the data active = inhibition above about 11%
# Target sequence (Q01970 whole entry, looked up): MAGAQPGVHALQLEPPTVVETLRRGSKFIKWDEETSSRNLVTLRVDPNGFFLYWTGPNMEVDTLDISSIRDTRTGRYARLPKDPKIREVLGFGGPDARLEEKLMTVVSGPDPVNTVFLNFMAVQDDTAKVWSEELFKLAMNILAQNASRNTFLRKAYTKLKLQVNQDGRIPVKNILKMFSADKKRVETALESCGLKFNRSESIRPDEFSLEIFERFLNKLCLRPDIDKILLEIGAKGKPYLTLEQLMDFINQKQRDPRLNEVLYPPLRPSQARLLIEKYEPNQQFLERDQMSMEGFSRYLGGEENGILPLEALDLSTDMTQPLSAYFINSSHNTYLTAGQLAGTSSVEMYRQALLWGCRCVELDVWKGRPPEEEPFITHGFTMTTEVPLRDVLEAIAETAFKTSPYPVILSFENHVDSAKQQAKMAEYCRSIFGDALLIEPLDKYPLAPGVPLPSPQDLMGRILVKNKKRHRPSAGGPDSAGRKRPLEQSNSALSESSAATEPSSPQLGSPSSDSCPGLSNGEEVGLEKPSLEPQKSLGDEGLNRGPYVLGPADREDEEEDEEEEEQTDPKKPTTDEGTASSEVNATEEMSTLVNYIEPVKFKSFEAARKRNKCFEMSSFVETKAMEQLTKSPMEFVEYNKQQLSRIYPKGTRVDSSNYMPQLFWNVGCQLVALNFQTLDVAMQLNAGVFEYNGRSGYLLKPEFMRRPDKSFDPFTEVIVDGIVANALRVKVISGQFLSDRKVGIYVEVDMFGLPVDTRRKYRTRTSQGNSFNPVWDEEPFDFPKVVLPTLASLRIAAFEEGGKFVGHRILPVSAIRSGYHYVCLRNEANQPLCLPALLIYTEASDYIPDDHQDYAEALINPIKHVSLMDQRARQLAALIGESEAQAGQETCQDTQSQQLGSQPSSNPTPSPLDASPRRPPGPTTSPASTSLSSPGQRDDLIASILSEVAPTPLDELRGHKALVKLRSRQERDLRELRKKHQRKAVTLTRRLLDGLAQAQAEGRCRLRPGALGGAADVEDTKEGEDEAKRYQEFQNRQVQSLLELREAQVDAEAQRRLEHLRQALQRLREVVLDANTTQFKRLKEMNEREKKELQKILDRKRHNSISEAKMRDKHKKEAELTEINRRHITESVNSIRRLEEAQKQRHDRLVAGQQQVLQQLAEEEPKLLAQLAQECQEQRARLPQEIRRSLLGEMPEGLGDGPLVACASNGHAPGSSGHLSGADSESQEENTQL
# PLC-gamma1 inh: PLC-gamma1 enzyme inhibitors, primary screen, biochemical, fluorescence, purified enzyme; inhibition, % at 12.2 µM; hit rate 0.84% among 370,000; AID 720700, 2013; fluorogenic substrate; 1-phosphatidylinositol 4,5-bisphosphate phosphodiesterase gamma-1 (Homo sapiens), P19174; in the data active = inhibition above about 9.5%
# PvdQ inh: P. aeruginosa PvdQ acylase inhibitors, primary screen, biochemical, fluorescence, plate reader and imaging, single point. purified PvdQ acylase. AID 488965, 2010. PvdQ acylase [Pseudomonas aeruginosa LESB58]. inhibition, % at 10 µM. hit rate 0.063% among 340,000; in the data active = inhibition above about 30%, passing the limit was not always enough
# IMP-1 inh-2: IMP-1 metallo-beta-lactamase inhibitors, confirmation, selectivity assay for selective VIM-2 inhibitor project, biochemical, epi-absorbance readout, triplicate. shares compounds with VIM-2 inh. 1,300 tested, under 10 active. purified IMP-1, nitrocefin hydrolysis, epi-absorbance fluorescence. AID 1856, 2009. inhibition, % at 5.6 µM; call rule not given here
# VIM-2 FRET ctr: VIM-2 inhibitors in FRET format, confirmation, artefact control for selective VIM-2 inhibitor project, biochemical, epi-absorbance artifact exclusion | shares compounds with VIM-2 inh | purified VIM-2, CCF2 FRET substrate hydrolysis | inhibition, % at 5.6 µM | hit rate 23% among 1,300 | AID 1857, 2009;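 active = inhibition above the mean of all tested compounds plus 3 SD, cut at about 19% in these data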
# TEM-1 inh: TEM-1 serine beta-lactamase inhibitors, counter-screen for VIM-2 inhibitor project, biochemical, epi-absorbance, HTS. AID 1866, 2009. Purified TEM-1, nitrocefin hydrolysis, epi-absorbance fluorescence. shares compounds with VIM-2 inh. hit rate 3% among 1,300. inhibition, % at 5.6 µM;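 active = inhibition above that campaign's mean inhibition plus 3 SD, cut at about 0.46% in these data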
# VIM-2 inh conf: VIM-2 metallo-beta-lactamase inhibitors, confirmation, biochemical, epi-absorbance, hits shared with IMP-1 screen; inhibition, % at 5.6 µM; hit rate 96% among 1,300; AID 2187, 2009; shares compounds with VIM-2 inh; purified VIM-2, nitrocefin hydrolysis;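 active = inhibition of the VIM-2 beta-lactamase enzyme above about 11% from the earlier first-round screen, limit read from the data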
# Hits are given with their value; i = inactive; nt = not tested or not shown. Most compounds without a hit are left out; they make up all but 2% or so of the library.
SMILES,VIM-2 inh,IMP-1 inh-1,PLCb3 inh,PLC-gamma1 inh,PvdQ inh,IMP-1 inh-2,VIM-2 FRET ctr,TEM-1 inh,VIM-2 inh conf
NC(=O)c1ccc(F)cc1,i,i,i,i,i,nt,nt,nt,nt
O=C(OCc1cn(Cc2ccc(C(F)(F)F)cc2)nn1)N1CCCC1,nt,nt,i,i,nt,nt,nt,nt,nt
C/C(=N\Nc1cc(C(F)(F)F)ccc1Cl)c1ccccc1O,i,i,i,i,i,nt,nt,nt,nt
O=C(OCc1cn(Cc2ccccc2F)nn1)N1CCCC1,nt,nt,i,i,nt,nt,nt,nt,nt
CCOC(=O)c1cnc2c(ccc3ccccc32)c1NCCCN(C)C,25,i,i,i,i,i,i,i,35
CN1CCN(c2ccc(Nc3ccnc4cc(Cl)ccc34)cc2)CC1,87,i,i,i,i,i,i,i,88
O=C(O)c1ccccc1Nc1ccc([N+](=O)[O-])c2nonc12,22,i,nt,nt,i,i,51,i,27
O=C(CSc1nnc(-c2cccnc2)n1-c1ccccc1)Nc1ccc2c(c1)OCCO2,nt,nt,i,i,nt,nt,nt,nt,nt
C[C@H](NC(=O)C(c1ccccc1)c1ccccc1)c1ccccc1,i,i,i,i,i,nt,nt,nt,nt
Cc1c(Cl)c(-c2n[nH]c(=S)n2-c2ccc(F)cc2)nn1C,16.2,i,i,i,i,i,42.1,i,29.7
O=C(NCc1ccc(F)cc1)c1cc(C2CCCN(C(=O)c3cccs3)C2)on1 (stereo unspecified),nt,nt,i,i,nt,nt,nt,nt,nt
CC(=O)OCC1OC(n2ccc(=O)[nH]c2=O)C(O)C1O (stereo unspecified),i,i,i,i,i,nt,nt,nt,nt
Cc1ccc(-c2nn3c(C)nnc3c3ccccc23)cc1S(=O)(=O)N(C)CCO,21,i,i,i,i,i,i,i,32
COC(=O)[C@]12C[C@H](CC(=O)NCCCN3CCCC3=O)C(=O)N(Cc3ccc4c(c3)OCO4)C1=C[C@H](C(C)(C)C)O[C@@H]2C,nt,nt,i,i,nt,nt,nt,nt,nt
C[C@@H](NC(=O)c1ccc(C#Cc2cccc(F)c2)cn1)C(C)(C)O,nt,nt,i,i,nt,nt,nt,nt,nt
S=C(NCc1cccc(Cl)c1)OC1CCC12CCC(c1ccccc1)CC2 (stereo unspecified),nt,nt,i,i,nt,nt,nt,nt,nt
Cc1ccc(-n2c(-c3nn(C)cc3Cl)n[nH]c2=S)cc1,17.0,i,i,i,i,i,50.0,i,30.9
CC(C)(C)c1ccc(-c2nnc(SCC(=O)Nc3ccc(S(=O)(=O)Nc4nccs4)cc3)n2-c2ccc(Cl)cc2)cc1,nt,nt,i,i,nt,nt,nt,nt,nt
O=C(c1ccc(F)cc1)N1CCN(C2CCCCC2)CC1,i,i,i,i,i,nt,nt,nt,nt
COC(=O)C12C=C3CC(C)=C3C(=O)N1Cc1[nH]c3ccccc3c1C2 (stereo unspecified),nt,nt,i,i,nt,nt,nt,nt,nt
CCN1Cc2nnn(Cc3ccccc3)c2-c2cc(F)ccc2S1(=O)=O,nt,nt,i,i,nt,nt,nt,nt,nt
COc1ccc(CNC(=O)O[C@H]2CC[C@@]34CCCN3C(=O)CCC[C@H]4C2)cc1,nt,nt,i,i,nt,nt,nt,nt,nt
O=C1Nc2cc(C(=O)NCCCN3CCCC3)ccc2S/C1=C/c1ccccc1F,32.9,i,i,i,i,i,53.7,i,38.4
O=C(CCc1nc(-c2ccccc2F)no1)NCCc1ccc(F)cc1,nt,nt,i,i,nt,nt,nt,nt,nt
C[C@H]1[C@@H](OC(=O)Nc2cccc(C(F)(F)F)c2)CC[C@@]23CCCN2C(=O)CCC[C@@H]13,nt,nt,i,i,nt,nt,nt,nt,nt
SMILES,VIM-2 inh,IMP-1 inh-1,PLCb3 inh,PLC-gamma1 inh,PvdQ inh,IMP-1 inh-2,VIM-2 FRET ctr,TEM-1 inh,VIM-2 inh conf
CCOC(=O)c1cnc(-n2nc(C)cc2C)nc1NCc1ccc2c(c1)OCO2,57.7,i,i,i,i,i,i,1.6,88.6
O=C(NCCCn1ccnc1)c1nn2c(C(F)(F)F)cc(-c3ccccc3)nc2c1Cl,27.1,i,i,i,51.1,i,i,i,52.5
CCOc1ccc(C=Nn2c(-c3cccc(OC(C)C)c3)n[nH]c2=S)cc1,nt,nt,i,i,nt,nt,nt,nt,nt
O=C1c2cccc3c(N4CCCCC4)ccc(c23)C(=O)N1CCO,13,i,i,i,i,i,i,i,25
CS(=O)(=O)N[C@@H]1C[C@@H]2O[C@@H](CO)CC[C@@H]2O[C@@H]1CCc1ccc(-c2ccccc2F)cc1,nt,nt,i,i,nt,nt,nt,nt,nt
CCCCN1C[C@@H](COCc2ccccc2)Oc2cccc(F)c2S1(=O)=O,nt,nt,i,i,nt,nt,nt,nt,nt
O=Nc1c2nc3ccccc3n(O)c-2c2ccccc12,16.1,i,i,i,i,i,i,i,27.1
Cn1cc(Cl)c(-c2n[nH]c(=S)n2-c2ccccc2)n1,14.0,i,i,i,i,i,41.5,i,25.3
O=c1c(NCCc2ccccc2)c(-c2ccccc2)c1=O,i,i,i,i,i,nt,nt,nt,nt
CCOC(=O)c1ccc2ncc(C(=O)OCC)c(NCCCN3CCOCC3)c2c1,26,i,i,i,i,i,i,i,53
CN1CCN(C(=O)CSc2nc3c(c(=O)n(C)c(=O)n3C)n2C)CC1,76,i,i,i,i,i,i,i,79
CN1CCN(c2ccc(NC(=O)c3ccc4c(c3)OCO4)cc2)CC1,18,i,i,i,i,i,i,i,31
O=C1Nc2cc(C(=O)NCCN3CCCCCC3)ccc2S/C1=C/c1ccccc1F,nt,nt,i,i,nt,nt,nt,nt,nt
CCSS(=O)(=O)c1cccc2cccnc12,23,i,i,i,i,i,i,i,29
CN(C)S(=O)(=O)c1cccc(NC(=S)NN=C(Cc2ccccc2)Cc2ccccc2)c1,15.4,i,i,i,i,i,i,i,i
Cn1nc(-c2ccc(OCC(=O)Nc3cccnc3)cc2)c2ccccc2c1=O,20,i,i,i,i,i,i,i,31
CCOC(=O)c1sc(NC(=O)CCN2CCN(CC)CC2)c(C(=O)OCC)c1C,14,i,i,i,i,i,i,i,27
Cc1nc(NC(=O)C2CC2)sc1C(=O)Nc1ccccc1,i,i,i,i,i,nt,nt,nt,nt
CCCC[C@@H](CNC)NC[C@H](Cc1ccc(O)cc1)NCCc1ccc(OCC)cc1,67,i,i,i,i,i,i,i,70
CC(C)CN1C(=O)[C@@]2(CC(=O)N(C)C2c2ccccc2)c2cc(-n3cc(CO)nn3)ccc21 (stereo partly specified),nt,nt,i,i,nt,nt,nt,nt,nt
COc1ccc2c(c1)oc(=O)c1ccccc12,8.3,i,i,i,i,i,i,i,15.1
O=C(CNCc1ccccn1)N1CCc2ccccc2C1,30,i,i,i,i,i,i,i,50
